# CCR6 antagonist: CCR6 receptor antagonists, primary screen, cell-based, CHO-K1, luminescence, beta-arrestin, uHTS. C-C chemokine receptor type 6 (Homo sapiens), P51684. CHO-K1 CCR6 PathHunter beta-arrestin, CCL20-stimulated. inhibition, % at 20 µM. actives 0.49% (n = 340,000);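 active = compounds whose inhibition of the agonist-driven luminescence signal at 20 µM reaches about 50%, limit read from the data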;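 note: cells stimulated with CCL20 at 14 nM final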
# Target sequence (P51684 whole entry, looked up): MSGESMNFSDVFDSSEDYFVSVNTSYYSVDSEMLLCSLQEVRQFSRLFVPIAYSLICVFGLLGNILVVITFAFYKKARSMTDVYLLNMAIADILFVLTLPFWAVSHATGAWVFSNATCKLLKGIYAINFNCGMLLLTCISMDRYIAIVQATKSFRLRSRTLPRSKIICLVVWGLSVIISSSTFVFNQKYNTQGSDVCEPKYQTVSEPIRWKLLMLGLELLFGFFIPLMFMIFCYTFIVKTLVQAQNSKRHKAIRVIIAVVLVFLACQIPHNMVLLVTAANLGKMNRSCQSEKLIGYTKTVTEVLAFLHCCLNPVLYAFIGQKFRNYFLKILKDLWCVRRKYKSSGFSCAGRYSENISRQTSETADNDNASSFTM
# EBI2 antag: EBI2 receptor antagonists, beta-arrestin recruitment, primary screen, cell-based, luminescence, 7a,25-OHC stimulation, uHTS; 7a,25-OHC stimulated; G-protein coupled receptor 183 (Homo sapiens), P32249; actives 0.81% (n = 360,000); inhibition, % at 5 µM; in the data active = inhibition above about 38%;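 note: enzyme fragment complementation signal reports receptor beta-arrestin coupling in cells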
# APJ antagonist: antagonists of human apelin receptor APJ, primary screen, CHO-K1 cells, beta-arrestin complementation, luminescence; P35414; inhibition, % at 20 µM; actives 0.32% (n = 330,000);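 active = inhibition above about 40% at 20 µM, limit read from the data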;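 note: cells challenged with 10 nM apelin-13 agonist together with compound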
# APJ agonist: agonists of human apelin receptor APJ, primary screen, CHO-K1 cells, PathHunter beta-arrestin, luminescence. P35414. 0% DMSO wells, 100% apelin. activation, % at 20 µM. actives 0.11% (n = 330,000). AID 2520, 2010;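 active = activation more than six SD over the plate average, tested at 20 µM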
#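 Assay system: CHO-K1 APJ beta-arrestin complementation cell line / Compound: single test compound dose, 20 µM final, 1% DMSO / Times: overnight seeding, 90 min compound at 25 °C, 1 h detection / Technique: beta-gal luminescence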
# CXCR6 inh: CXCR6 receptor inhibitors, primary screen, cell-based, beta-arrestin, luminescence, CHO-K1 PathHunter, 1536-well; inhibition, % at 20 µM; actives 0.36% (n = 360,000); in the data active = inhibition above about 34%, passing the limit was not always enough;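 note: antagonist mode with CXCL16 agonist at 10 nM final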
# APJ antag confirm: APJ antagonists blocking beta-arrestin recruitment, confirmation, cell-based, luminescence, single concentration, uHTS hits; inhibition, % at 20 µM; actives 66% (n = 950); antagonist mode; shares compounds with APJ antagonist; in the data active = inhibition above about 50%
# Hits are given with their value; – = inactive; · = no result shown. Sampled rows, rich in hits. Any-hit rate of the full collection: about 1.5%.
SMILES,CCR6 antagonist,EBI2 antag,APJ antagonist,APJ agonist,CXCR6 inh,APJ antag confirm
CCOC(=O)N1CCN(C(=O)COc2ccc(S(=O)(=O)NC(C)C)cc2)CC1,–,–,–,–,–,·
CC(=O)c1ccc(N2CCN(C(=S)NCc3ccco3)CC2)cc1,–,–,45,–,–,–
CC1=C(C(=O)OC2CCCCCC2)C(c2ccc(C)o2)C2=C(CCCC2=O)N1 (stereo not given),–,–,–,–,–,·
COc1ccc(-c2csc(NC(=S)NC(=O)/C=C/c3ccc(C(C)C)cc3)n2)cc1OC,–,–,41,–,–,–
COc1cccc2cc(C(C)N(CCCN3CCOCC3)C(=S)Nc3cccc(C)c3)oc12 (stereo not given),–,–,77,–,–,–
CCCCCC1CCC(c2n[nH]c(=S)n2C)CC1 (stereo not given),–,–,41,–,–,78
COc1cc(C(=O)NC(=S)Nc2ccc([N+](=O)[O-])cc2C)cc(OC)c1OC,–,–,43,–,–,65
Cc1nn(CCC(=O)NNC(=S)Nc2ccc(F)cc2)c(C)c1Br,–,–,52,–,–,108
O=C(N/N=C/c1ccc(O)c([N+](=O)[O-])c1)C1CC1(c1ccccc1)c1ccccc1 (stereo not given),–,–,41,–,–,–
COc1ccc2c(C)c(Cl)c(=O)oc2c1,–,–,–,–,–,·
CC(=O)c1cccc(-c2cnc3c(NC=O)cc(-c4ccc(F)cc4)cn23)c1,·,–,·,·,–,·
COc1ccc(C(=O)NC(=S)Nc2nc(-c3ccc(OC)c(Br)c3)cs2)cc1Br,–,–,43,–,–,–
Cc1cccc(C)c1NC(=O)C(c1ccncc1)N1CCN(CCN(C)C)CC1 (stereo not given),·,–,·,·,·,·
Cc1[nH]n(C(N)=S)c(=O)c1N=Nc1ccc(S(=O)(=O)N2CCCC2)cc1,–,–,57,–,–,80
COc1cccc(C(C)NC(=O)C2CCCC2)c1 (stereo not given),–,–,–,–,–,·
Nc1nc2c(c(=O)[nH]1)C(c1ccccc1)C1=C(N2)c2ccccc2C1=O (stereo not given),–,–,45,–,–,–
CNC(=O)C[C@@H]1CC[C@@H]2[C@H](COC[C@H](O)CN2S(=O)(=O)c2ccccc2Cl)O1,·,–,·,·,·,·
CN(C(=O)CSC1=Nc2ccccc2C2=NC(c3ccccc3)C(=O)N12)C1CCCCC1 (stereo not given),52,–,47,–,47,61
CCc1ccc(C(=O)NNc2ccc(Cl)cc2)cc1,–,–,51,–,–,60
O=C(NN1C(=O)/C(=C/c2ccc(O)c([N+](=O)[O-])c2)SC1=S)c1ccccc1Cl,54,–,47,–,39,69
CC(C)C[C@H]1CN(CCCC[C@@H]2CNC(=O)C(=O)N2Cc2ccccc2)C(=O)C(=O)N1CCc1ccc(O)cc1,·,–,·,·,–,·
COc1cc(S(=O)(=O)NC2CC(C)(C)NC(C)(C)C2)c(OC)cc1Cl,–,–,–,–,–,·
Cc1ccc(-c2c(C(=O)N/N=C/c3cccc(Cl)c3)nnn2-c2nonc2N)cc1,–,–,53,–,–,62
CC(=O)C1=C(c2ccccc2)N(C(C)=O)n2c(C)nnc2S1,100,–,105,–,–,152
CCOc1ccc(CCN2C(=S)N([C@@H](CC(C)C)CN3CCCC3CN3C(=S)NC[C@@H]3CC(C)C)C[C@@H]2Cc2ccc(O)cc2)cc1 (stereo not given in full),–,–,·,·,–,·
SMILES,CCR6 antagonist,EBI2 antag,APJ antagonist,APJ agonist,CXCR6 inh,APJ antag confirm
CCC(=O)N1CCN(c2ccccc2NC(=O)COc2ccccc2Cl)CC1,51,–,52,–,43,61
Cc1cc(C)cc(N(CC(=O)NC2CCCC2)S(=O)(=O)c2c(C)[nH]c(=O)[nH]c2=O)c1,–,–,–,–,–,·
COc1ccc(-c2csc(NC(=S)NC(=O)c3cc4ccccc4o3)n2)cc1Br,–,–,45,–,–,–
O=C(C[C@H]1CC[C@H]2[C@@H](COC[C@H](O)CN2Cc2ccccc2)O1)NCCCN1CCOCC1,·,–,·,·,·,·
CC1=C(C(=O)N2CCCCCC2)CC(CC(=O)NCCCN(C)C)C(=O)N1Cc1ccc(F)cc1 (stereo not given),·,–,·,·,–,·
CCCCNC(=S)NNC(=O)CCn1nc(C)c(Br)c1C,–,–,64,–,–,125
COc1ccccc1Oc1cc(-n2nc(C)cc2C)ncn1,–,–,54,–,–,–
Cc1cccc(S(=O)(=O)c2c(N)n(/N=C/c3ccccc3)c3nc4ccccc4nc23)c1,–,–,–,–,–,·
Cc1ccc(N=Nc2c(C)[nH]n(C(N)=S)c2=O)cc1,–,–,–,–,–,·
COc1ccc(S(=O)(=O)Cc2ccc(C(=O)NCc3ccccc3OC)o2)cc1,–,–,45,–,–,–
COc1ccc(S(=O)(=O)N2CCN(C(=S)NCCc3ccccc3)CC2)cc1,–,–,–,–,–,·
O=C(C1=C(O)C(=O)N(CCN2CCOCC2)C1c1ccco1)c1cc2ccccc2o1 (stereo not given),–,–,50,–,–,–
CC1(C)Oc2ccc3ccc(=O)oc3c2/C(=C/NNC(N)=O)C1=O,71,–,50,–,–,62
Cc1cccn2c(=O)c(/C=C(\C#N)C(=O)NCc3ccccc3)c(N3CCC(C(N)=O)CC3)nc12,–,–,41,–,–,–
COc1ccc(N2CCN(C(=O)c3ccc(CNS(=O)(=O)c4ccc(C)cc4)cc3)CC2)cc1,–,–,–,–,–,·
COC(=O)c1ccc(N/N=C/c2cc([N+](=O)[O-])cc(OC)c2O)cc1,57,–,59,–,42,85
CCOc1cc(/C=N/NC(=O)c2ccc(NC(=O)C3CC3)cc2)ccc1O,–,–,–,–,–,·
CN(c1ccc([N+](=O)[O-])cc1/C=N/NC(=O)COc1ccccc1)C1CCCCC1,–,–,–,–,–,·
O=C(NCc1ccco1)/C(=C\c1cccnc1)NC(=O)c1ccccc1F,–,–,–,–,–,·
Cc1ccccc1C(c1ncccc1C)N(C)C(=O)C1CCN(CCOc2ccc(Cl)cc2Cl)CC1 (stereo not given),·,–,·,·,–,·
CC(=O)c1cccc(CN2CCc3ccc(NC(=O)C4CCCO4)cc3C2)c1 (stereo not given),–,–,–,–,–,·
Cc1ccc(C(=O)O)cc1NC(=S)NC(=O)c1ccc([N+](=O)[O-])c(C)c1,–,–,40,–,–,–
CCOc1cc(/C=C2/SC(=S)N(CC3CCCO3)C2=O)ccc1O (stereo not given),67,–,48,–,51,101
C=CCC1CCCCC1=C(C#N)c1ccccc1 (stereo not given),·,–,·,·,–,·
O=c1c2c([nH]n1-c1ccccc1)C[C@@H](C1CCCCC1)O[C@H]2c1ccc(F)cc1,·,–,·,·,–,·
COc1cc(/C=C(\C#N)C(=O)c2c[nH]c3ccccc23)cc(OC)c1O,58,–,40,–,46,79

# Source: PubChem (Sanford-Burnham Center for Chemical Genomics)
